Read-outs that look alike come from different tables or passages of the source. Values belong to the compound of their own block, whether it stands above or below them.
Legend:
[1] = test system: LS174T colon cancer cells; test: Cell proliferation assay, LS174T colon cancer cells; type: cell-based; settings: Table 3
Summary of the method: (§1)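 Cells were kept in RPMI or DMEM with 5% or 10% fetal bovine serum and 1% penicillin/streptomycin. They were plated at 3 × 10^4 cells per well in 12-well plates and treated with DMSO or test compound. After 4 days, cell number and viability were counted on a Vi-Cell viability analyzer. Inhibition is relative to DMSO.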

lung epithelial BEAS-2B = test: Cell proliferation assay, normal lung epithelial BEAS-2B cells; type: cell-based
Summary of the method: (§2)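 Cells were obtained from a university collaborator and grown in RPMI or DMEM with 5% or 10% fetal bovine serum plus 1% penicillin/streptomycin. The medium for each line is not specified. Cells were seeded at 3 × 10^4 per well and treated with test compound or DMSO. After 4 days, cell number and viability were counted on an automated cell viability analyzer.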

HT-29 = test: Cell proliferation assay, HT-29 colon cancer cells; type: cell-based
Summary of the method: as §1

fibroblast HEL 299 cells = test: Cell proliferation assay, normal fibroblast HEL 299 cells; type: cell-based
Summary of the method: as §2

cyclin D1 = test: Western blot of cyclin D1 in LS174T cells; type: cell-based; settings: 300 nM
Summary of the method: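 LS174T colon cancer cells were exposed to test compound at 300 nM. Lysates were immunoblotted with antibodies against cyclin D1, p21Wif1/Cip1 and β-tubulin.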

Water solubility = type: physicochemical; settings: for Water solubility of hydrochloride salt: hydrochloride salts
[2] = test system: cyclin-dependent kinase inhibitor p21^Wif1/Cip1; test: Western blot of p21^Wif1/Cip1 in LS174T cells; type: cell-based; settings: 300 nM
[3] = test system: LS174T colon cancer cells; settings: cited from earlier work; for Inhibition of proliferation (%) of LS174T cells: Table 1

SMILES: N.N.[Cl][Pt][Cl] [Cisplatin]
Percentage inhibition of the proliferation of colon cancer cells ([1]; 1 μM): 24.2±5.6%
Percentage inhibition of the proliferation of colon cancer cells ([1]; 10 μM): 82.1±1.4%
Percentage inhibition of the proliferation of normal cells (lung epithelial BEAS-2B; 1 μM): 39.2±14.9%
Percentage inhibition of the proliferation of normal cells (lung epithelial BEAS-2B; 10 μM): 82.4±0.2%
Percentage inhibition of the proliferation of colon cancer cells (HT-29; 1 μM): 4.4±5.9%
Percentage inhibition of the proliferation of colon cancer cells (HT-29; 10 μM): 72.7±3.5%
Percentage inhibition of the proliferation of normal cells (fibroblast HEL 299 cells; 1 μM): 37.5±4.1%
Percentage inhibition of the proliferation of normal cells (fibroblast HEL 299 cells; 10 μM): 57.8±0.3%

Water solubility (Water solubility; parent compound): sparingly water-soluble
SMILES: CN(C)c1ccc(C#Cc2c(F)cccc2F)cc1 [Compound 2, 4-((2,6-difluorophenyl)ethynyl)-N,N-dimethylaniline]
Effect on cyclin D1 (western blot) (cyclin D1): inhibited cyclin D1
Effect on p21^Wif1/Cip1 (western blot) [2]: induced cyclin-dependent kinase inhibitor p21^Wif1/Cip1
Inhibition of cell proliferation (%) of colon cancer LS174T cells ([3]; 30 nM, Table 2): 57±1.2%
Inhibition of proliferation (%) of LS174T cells ([3]; 100 nM): 85.2±0.5%
Inhibition of proliferation (%) of LS174T cells ([3]; 1 μM): 99.5±0.1%

SMILES: CN(C)c1ncc(C#Cc2c(F)cccc2F)c2ccccc12 [Compound 5mm, 4-((2,6-Difluorophenyl)ethynyl)-N,N-dimethylisoquinolin-1-amine]
Effect on cyclin D1 (western blot) (cyclin D1): inhibited cyclin D1
Effect on p21^Wif1/Cip1 (western blot) [2]: induced cyclin-dependent kinase inhibitor p21^Wif1/Cip1

SMILES: CNc1ncc(C#Cc2c(F)cccc2F)c2ccccc12 [Compound 5nn, 4-((2,6-Difluorophenyl)ethynyl)-N-methylisoquinolin-1-amine]
Effect on cyclin D1 (western blot) (cyclin D1): inhibited cyclin D1
Effect on p21^Wif1/Cip1 (western blot) [2]: induced cyclin-dependent kinase inhibitor p21^Wif1/Cip1

Water solubility of hydrochloride salt (Water solubility): completely water-soluble
SMILES: CN1CCN(c2ncc(C#Cc3c(F)cccc3F)c3ccccc23)CC1.Cl [Compound 5oo, 4-((2,6-Difluorophenyl)ethynyl)-1-(4-methylpiperazin-1-yl)isoquinoline]

Water solubility of hydrochloride salt (Water solubility): completely water-soluble
SMILES: CN(C)c1ncc(C#Cc2c(F)cccc2F)c2ncccc12 [Compound 5pp, 8-((2,6-Difluorophenyl)ethynyl)-N,N-dimethyl-1,6-naphthyridin-5-amine]

Reference: publication PMC5839514 (MedChemComm, 2017)
